Measurements from ChEMBL document CHEMBL5356993, “Novel pyrazolo[3,4-d]pyrimidine derivatives: design, synthesis, anticancer evaluation, VEGFR-2 inhibition, and antiangiogenic activity” (RSC Med Chem, 2023).

Experiments:
Format in all cases: functional
Settings in all cases: read-out: GI
SK-MEL-28 = assay: Antiproliferative activity against human SK-MEL-28 cells assessed as cell growth inhibition at 10 uM incubated for 48 hrs by SRB assay relative to control
Method in brief: (§1)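 Cells plated in 96-well plates at […] cells/well and preincubated 24 h at 37 °C, 5% CO2. Time-zero plates were TCA-fixed. Compound was diluted in medium with 50 µg/mL gentamicin and cells exposed for 48 h. Adherent cells fixed with 10% final TCA; suspension cells with 16% final TCA. Plates stained with 0.4% SRB in 1% acetic acid, dye solubilized in 10 mM Trizma, absorbance read at 515 nm. Percent growth calculated against time-zero and control.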

OVCAR-8 = assay: Antiproliferative activity against human OVCAR-8 cells assessed as cell growth inhibition at 10 uM incubated for 48 hrs by SRB assay relative to control
HL-60(TB) = assay: Antiproliferative activity against human HL-60(TB) cells assessed as cell growth inhibition at 10 uM incubated for 48 hrs by SRB assay relative to control
Method in brief: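 Cells were plated at […] cells/well and preincubated 24 h at 37°C, 5% CO2, with time-zero plates TCA-fixed. Compound was diluted from DMSO stock in medium with 50 µg/mL gentamicin, then exposed for 48 h. Settled suspension cells were fixed with 80% TCA (final 16%), stained with 0.4% SRB and solubilized in 10 mM Trizma, A515. Growth was taken relative to Tz and control.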

SNB-19 = assay: Antiproliferative activity against human SNB-19 cells assessed as cell growth inhibition at 10 uM incubated for 48 hrs by SRB assay relative to control
Method in brief: (§2)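 Cells pre-incubated 24 h at 37°C, 5% CO2, then exposed to compound (DMSO stock diluted in medium with 50 µg/mL gentamicin) for 48 h. Adherent cells fixed with cold TCA (final 10%, 60 min, 4°C); suspension cells fixed with 16% TCA final. Stained with 0.4% SRB in 1% acetic acid for 10 min, dye solubilized in 10 mM Trizma base, absorbance read at 515 nm. Growth calculated against time-zero and untreated control plates.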

SK-OV-3 = assay: Antiproliferative activity against human SK-OV-3 cells assessed as cell growth inhibition at 10 uM incubated for 48 hrs by SRB assay relative to control; method in brief: as §1
KM12 = assay: Antiproliferative activity against human KM12 cells assessed as cell growth inhibition at 10 uM incubated for 48 hrs by SRB assay relative to control; method in brief: as §1
NCI-H23 = assay: Antiproliferative activity against human NCI-H23 cells assessed as cell growth inhibition at 10 uM incubated for 48 hrs by SRB assay relative to control
SW-620 = assay: Antiproliferative activity against human SW620 cells assessed as cell growth inhibition at 10 uM incubated for 48 hrs by SRB assay relative to control; method in brief: as §2
HCT-116 = assay: Antiproliferative activity against human HCT-116 cells assessed as cell growth inhibition at 10 uM incubated for 48 hrs by SRB assay relative to control
NCI-H460 = assay: Antiproliferative activity against human NCI-H460 cells assessed as cell growth inhibition at 10 uM incubated for 48 hrs by SRB assay relative to control
CAKI-1 = assay: Antiproliferative activity against human CAKI-1 cells assessed as cell growth inhibition at 10 uM incubated for 48 hrs by SRB assay relative to control
SF-268 = assay: Antiproliferative activity against human SF-268 cells assessed as cell growth inhibition at 10 uM incubated for 48 hrs by SRB assay relative to control
RPMI-8226 = assay: Antiproliferative activity against human RPMI-8226 cells assessed as cell growth inhibition at 10 uM incubated for 48 hrs by SRB assay relative to control
U-251 = assay: Antiproliferative activity against human U-251 cells assessed as cell growth inhibition at 10 uM incubated for 48 hrs by SRB assay relative to control; method in brief: as §2
K562 = assay: Antiproliferative activity against human K562 cells assessed as cell growth inhibition at 10 uM incubated for 48 hrs by SRB assay relative to control
NCI-H226 = assay: Antiproliferative activity against human NCI-H226 cells assessed as cell growth inhibition at 10 uM incubated for 48 hrs by SRB assay relative to control; method in brief: as §1
NCI-H522 = assay: Antiproliferative activity against human NCI-H522 cells assessed as cell growth inhibition at 10 uM incubated for 48 hrs by SRB assay relative to control; method in brief: as §1
Hs-578T = assay: Antiproliferative activity against human Hs-578T cells assessed as cell growth inhibition at 10 uM incubated for 48 hrs by SRB assay relative to control; method in brief: as §1
SF-295 = assay: Antiproliferative activity against human SF-295 cells assessed as cell growth inhibition at 10 uM incubated for 48 hrs by SRB assay relative to control; method in brief: as §1
CCRF-CEM = assay: Antiproliferative activity against human CCRF-CEM cells assessed as cell growth inhibition at 10 uM incubated for 48 hrs by SRB assay relative to control; method in brief: as §1
COLO 205 = assay: Antiproliferative activity against human COLO 205 cells assessed as cell growth inhibition at 10 uM incubated for 48 hrs by SRB assay relative to control
NCI-H322M = assay: Antiproliferative activity against human NCI-H322M cells assessed as cell growth inhibition at 10 uM incubated for 48 hrs by SRB assay relative to control
786-0 = assay: Antiproliferative activity against human 786-0 cells assessed as cell growth inhibition at 10 uM incubated for 48 hrs by SRB assay relative to control
MOLT-4 = assay: Antiproliferative activity against human MOLT-4 cells assessed as cell growth inhibition at 10 uM incubated for 48 hrs by SRB assay relative to control
UACC-257 = assay: Antiproliferative activity against human UACC-257 cells assessed as cell growth inhibition at 10 uM incubated for 48 hrs by SRB assay relative to control; method in brief: as §2
TK-10 = assay: Antiproliferative activity against human TK-10 cells assessed as cell growth inhibition at 10 uM incubated for 48 hrs by SRB assay relative to control; method in brief: as §2
Malme-3M = assay: Antiproliferative activity against human Malme-3M cells assessed as cell growth inhibition at 10 uM incubated for 48 hrs by SRB assay relative to control
SK-MEL-5 = assay: Antiproliferative activity against human SK-MEL-5 cells assessed as cell growth inhibition at 10 uM incubated for 48 hrs by SRB assay relative to control; method in brief: as §1
SK-MEL-2 = assay: Antiproliferative activity against human SK-MEL-2 cells assessed as cell growth inhibition at 10 uM incubated for 48 hrs by SRB assay relative to control; method in brief: as §1
PC-3 = assay: Antiproliferative activity against human PC-3 cells assessed as cell growth inhibition at 10 uM incubated for 48 hrs by SRB assay relative to control
EKVX = assay: Antiproliferative activity against human EKVX cells assessed as cell growth inhibition at 10 uM incubated for 48 hrs by SRB assay relative to control
DU-145 = assay: Antiproliferative activity against human DU-145 cells assessed as cell growth inhibition at 10 uM incubated for 48 hrs by SRB assay relative to control

Compound	inhibition of growth at 10 µM (SK-MEL-28)	inhibition of growth at 10 µM (OVCAR-8)	inhibition of growth at 10 µM (HL-60(TB))	inhibition of growth at 10 µM (SNB-19)	inhibition of growth at 10 µM (SK-OV-3)	inhibition of growth at 10 µM (KM12)	inhibition of growth at 10 µM (NCI-H23)	inhibition of growth at 10 µM (SW-620)	inhibition of growth at 10 µM (HCT-116)	inhibition of growth at 10 µM (NCI-H460)	inhibition of growth at 10 µM (CAKI-1)	inhibition of growth at 10 µM (SF-268)	inhibition of growth at 10 µM (RPMI-8226)	inhibition of growth at 10 µM (U-251)	inhibition of growth at 10 µM (K562)	inhibition of growth at 10 µM (NCI-H226)	inhibition of growth at 10 µM (NCI-H522)	inhibition of growth at 10 µM (Hs-578T)	inhibition of growth at 10 µM (SF-295)	inhibition of growth at 10 µM (CCRF-CEM)	also measured
Cc1nc2c(cnn2-c2ccccc2)c(=O)n1-c1ccc(N)cc1	< 15%	< 15%	< 15%	< 15%	< 15%	< 15%	40.1%	< 15%	25.9%	16.8%	31.7%	17.4%	48.2%	< 15%	52.1%	18%	< 15%	21.4%	27.1%	21%	inhibition of growth at 10 µM (COLO 205): < 15%; inhibition of growth at 10 µM (NCI-H322M): < 15%; inhibition of growth at 10 µM (786-0): < 15%; inhibition of growth at 10 µM (MOLT-4): < 15%; inhibition of growth at 10 µM (UACC-257): 34.3%; inhibition of growth at 10 µM (TK-10): 21.8%; inhibition of growth at 10 µM (Malme-3M): 17.8%; inhibition of growth at 10 µM (SK-MEL-5): 66.8%; inhibition of growth at 10 µM (SK-MEL-2): 17.8%; inhibition of growth at 10 µM (PC-3): 18%; inhibition of growth at 10 µM (EKVX): 63.3%; inhibition of growth at 10 µM (DU-145): 17.3%
COc1ccc(/C=C/C(=O)c2ccc(-n3c(C)nc4c(cnn4-c4ccccc4)c3=O)cc2)cc1	< 15%	16.6%	55.3%	18.2%	< 15%	68.4%	27.6%	24.9%	90.3%	< 15%	25%	< 15%	> 100%	25.9%	87.6%	29.4%	42.6%	< 15%	34.5%	53.6%	inhibition of growth at 10 µM (COLO 205): < 15%; inhibition of growth at 10 µM (NCI-H322M): < 15%; inhibition of growth at 10 µM (786-0): 15.4%; inhibition of growth at 10 µM (MOLT-4): 55.3%; inhibition of growth at 10 µM (UACC-257): 25.4%; inhibition of growth at 10 µM (TK-10): < 15%; inhibition of growth at 10 µM (Malme-3M): 39.5%; inhibition of growth at 10 µM (SK-MEL-5): 72.3%; inhibition of growth at 10 µM (SK-MEL-2): 29.4%; inhibition of growth at 10 µM (PC-3): 34.9%; inhibition of growth at 10 µM (EKVX): 57.1%; inhibition of growth at 10 µM (DU-145): 16.8%
Cc1nc2c(cnn2-c2ccccc2)c(=O)n1-c1ccc(NC(=O)c2ccc([N+](=O)[O-])cc2)cc1	18.2%	34.1%	54%	25.4%	< 15%	20.4%	50.6%	< 15%	55.6%	26.4%	31.5%	< 15%	47.7%	< 15%	68.8%	50.8%	38.9%	23.1%	56.3%	52.5%	inhibition of growth at 10 µM (COLO 205): 25.9%; inhibition of growth at 10 µM (NCI-H322M): 17.2%; inhibition of growth at 10 µM (786-0): 16.3%; inhibition of growth at 10 µM (MOLT-4): 63.4%; inhibition of growth at 10 µM (UACC-257): 50.8%; inhibition of growth at 10 µM (TK-10): 31.5%; inhibition of growth at 10 µM (Malme-3M): 34%; inhibition of growth at 10 µM (SK-MEL-5): 82.4%; inhibition of growth at 10 µM (SK-MEL-2): 29.3%; inhibition of growth at 10 µM (PC-3): 33.7%; inhibition of growth at 10 µM (EKVX): 69.3%; inhibition of growth at 10 µM (DU-145): 21%
Cc1nc2c(cnn2-c2ccccc2)c(=O)n1-c1ccc(NC(=O)c2ccc(Cl)cc2)cc1	17.1%	43.4%	48.1%	16.3%	< 15%	19.2%	47.2%	17.3%	44.5%	28.8%	29.7%	< 15%	52.9%	< 15%	61.3%	49.1%	32.3%	20.1%	45.9%	25.3%	inhibition of growth at 10 µM (COLO 205): 18.8%; inhibition of growth at 10 µM (NCI-H322M): < 15%; inhibition of growth at 10 µM (786-0): 20.3%; inhibition of growth at 10 µM (MOLT-4): 30.7%; inhibition of growth at 10 µM (UACC-257): 53.9%; inhibition of growth at 10 µM (TK-10): 19.9%; inhibition of growth at 10 µM (Malme-3M): 33.3%; inhibition of growth at 10 µM (SK-MEL-5): 80.3%; inhibition of growth at 10 µM (SK-MEL-2): 26.1%; inhibition of growth at 10 µM (PC-3): 36.7%; inhibition of growth at 10 µM (EKVX): 68.5%; inhibition of growth at 10 µM (DU-145): 17.8%
Cc1nc2c(cnn2-c2ccccc2)c(=O)n1-c1ccc(N2C(=O)C=CC2=O)cc1	< 15%	< 15%	< 15%	< 15%	< 15%	< 15%	< 15%	< 15%	< 15%	< 15%	< 15%	< 15%	< 15%	< 15%	< 15%	< 15%	< 15%	< 15%	< 15%	32.2%	inhibition of growth at 10 µM (COLO 205): < 15%; inhibition of growth at 10 µM (NCI-H322M): < 15%; inhibition of growth at 10 µM (786-0): < 15%; inhibition of growth at 10 µM (MOLT-4): < 15%; inhibition of growth at 10 µM (UACC-257): < 15%; inhibition of growth at 10 µM (TK-10): < 15%; inhibition of growth at 10 µM (Malme-3M): < 15%; inhibition of growth at 10 µM (SK-MEL-5): < 15%; inhibition of growth at 10 µM (SK-MEL-2): < 15%; inhibition of growth at 10 µM (PC-3): < 15%; inhibition of growth at 10 µM (EKVX): < 15%; inhibition of growth at 10 µM (DU-145): < 15%
